Test results taken from PubChem BioAssay AID463169 (The Scripps Research Institute Molecular Screening Center, 2010).

Target: Wee1-like protein kinase (Homo sapiens) (UniProt P30291)
Test: blockers of Wee1 turnover via luciferase fusion stabilization, late-stage follow-up, cell-based, HeLa, luminescence, powder samples (AID 463169)
Settings: at 0.1 µM, active compounds read high
In short: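 Test system: HeLa cells transiently transfected with Wee1-luciferase fusion plasmid; Compound: single nominal dose of 100 nM (0.1 µM); Times: transfection 48 h before assay, compound exposure 20 h at 37 °C; Technique: luminescence read after luciferase detection reagent addition; Read-out: mean fold change versus DMSO vehicle; Benchmarks: DMSO-treated cells; Repeats: four replicates.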

Sequence of Wee1-like protein kinase (Homo sapiens) (P30291 whole entry K328M, the tested form may be a part): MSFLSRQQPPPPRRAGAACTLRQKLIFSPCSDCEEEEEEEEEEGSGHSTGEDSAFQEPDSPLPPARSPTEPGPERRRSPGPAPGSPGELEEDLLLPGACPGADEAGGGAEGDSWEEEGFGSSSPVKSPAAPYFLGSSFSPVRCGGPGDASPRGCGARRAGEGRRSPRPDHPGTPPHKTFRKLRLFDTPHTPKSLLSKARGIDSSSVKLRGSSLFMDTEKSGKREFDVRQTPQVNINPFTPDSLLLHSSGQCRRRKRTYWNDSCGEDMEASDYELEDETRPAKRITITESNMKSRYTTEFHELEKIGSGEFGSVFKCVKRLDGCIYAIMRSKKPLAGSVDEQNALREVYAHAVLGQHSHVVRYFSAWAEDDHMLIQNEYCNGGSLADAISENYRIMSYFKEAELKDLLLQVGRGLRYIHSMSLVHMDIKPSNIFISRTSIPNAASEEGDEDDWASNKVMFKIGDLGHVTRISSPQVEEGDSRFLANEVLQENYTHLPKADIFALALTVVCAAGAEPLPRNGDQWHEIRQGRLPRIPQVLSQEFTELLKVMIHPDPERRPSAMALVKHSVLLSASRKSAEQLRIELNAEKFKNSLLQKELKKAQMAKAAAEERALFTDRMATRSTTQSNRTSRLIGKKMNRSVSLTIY

| fold change | Structure (SMILES) |
| --- | --- |
| 12.9 | c1ccc2[nH]c(CNc3nc(N4CCOCC4)nc4c3ncn4-c3ccsc3)nc2c1 |
| 23.3 | O=[N+]([O-])c1cccc2[nH]c(CNc3nc(N4CCOCC4)nc4c3ncn4-c3ccsc3)nc12 |
